pIC50: −log10 of the molar value. Calls of active or inactive are those of the source. The rule behind the calls is not given here. A value given as a limit tells only on which side of the number the result lay.

One assay has as its system MGC-803. The assay can be described thus: Antiproliferative activity against human MGC803 cells after 72 hrs by MTT assay. In kind it is functional, cell-based. Conditions: MGC-803, 72 h. In short, it runs like this: (§1)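 MGC-803 and MCF-7 cells grown in DMEM (MCF-7 with 1× NEAA); Bel-7402 and K562 grown in RPMI 1640; all media with 10% FBS. Cells seeded at 3500/well, pre-incubated 24 h, then exposed to compounds in fresh medium (DMSO ≤0.25%) for 72 h at 37 °C. MTT read-out at 570 nm. Quadruplicate wells, repeated three times; means ± SD (n = 3).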
(Tetrazolium assays rely on reduction of a dye to a coloured formazan, in cell work by metabolically active cells.)

The subject of assay [1] is MCF7. The assay can be described thus: Antiproliferative activity against human MCF7 cells after 72 hrs by MTT assay. It counts as functional, cell-based. Conditions: MCF7, 72 h. In short, it runs like this: as §1
Assay [2] has as its system Bel-7402. Description: Antiproliferative activity against human Bel7402 cells after 72 hrs by MTT assay. The conditions noted are these: Bel-7402, 72 h. It counts as functional, cell-based. In short, it runs like this: as §1
Another assay concerns K562. The assay can be described thus: Antiproliferative activity against human K562 cells after 72 hrs by MTT assay. Conditions: K562, 72 h. In kind it is functional, cell-based. In short, it runs like this:
as §1

The test system of assay [3] is MCF7. The assay can be described thus: Cytotoxicity against human MCF7 cells at 10 to 50 uM after 24 hrs by LDH assay. In kind it is functional, cell-based. A digest of the protocol:
(§2)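 Membrane integrity assay on MCF-7 and Bel-7402 cells seeded at ~5 × 10^3 per well for 24 h, then given compounds at 10, 20 or 50 μM. Culture medium collected and assayed with CytoTox-ONE LDH reagent for 10 min, followed by stop solution. Fluorescence read at Ex 560/Em 590 nm. Expressed as percentage of unstimulated cells.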

The subject of assay [4] is Bel-7402. Description: Cytotoxicity against human Bel7402 cells at 10 to 50 uM after 24 hrs by LDH assay. In kind it is functional, cell-based. A digest of the protocol:
as §2

Assay [5] is described as follows: Antiproliferative activity against human BEL7404/CP20 cells after 48 hrs by MTT assay. In kind it is functional, cell-based. Conditions: BEL7404/CP20, 48 h. A digest of the protocol: (§3)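 Colorimetric MTT assay. KB-3-1, NCI-H460 and Bel-7404 cells were seeded at 4000 cells/well; resistant KB/CP4, NCI-H460/MX20 and Bel-7404/CP20 were seeded at 7000 cells/well. Cells were pre-incubated 24 h at 37 °C, 5% CO2, then exposed to a compound concentration series for 48 h with DMSO ≤0.25%. Absorbance read at 570 nm. Quadruplicate wells, three repeats; means ± SD.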

Assay [6] is described as follows: Antiproliferative activity against human NCI-H460/MX20 cells after 48 hrs by MTT assay. In kind it is functional, cell-based. Conditions: NCI-H460/MX20, 48 h. In short, it runs like this:
as §3

Another assay deals with KB 3-1. The assay can be described thus: Antiproliferative activity against human KB-3-1 cells after 48 hrs by MTT assay. In kind it is functional, cell-based. The conditions noted are these: KB 3-1, 48 h. A digest of the protocol: as §3
Assay [7] in a line: Antiproliferative activity against human KB/CP4 cells after 48 hrs by MTT assay. It counts as functional, cell-based. The conditions noted are these: KB/CP4, 48 h. A digest of the protocol:
as §3

The nature of assay [8]: Selectivity ratio of IC50 for human KB/CP4 cells to IC50 for human KB-3-1 cells.
For a further assay, the system named is NCI-H460. The assay can be described thus: Antiproliferative activity against human NCI-H460 cells after 48 hrs by MTT assay. In kind it is functional, cell-based. Conditions: NCI-H460, 48 h. In short, it runs like this:
as §3

The next assay deals with BEL-7404 tumor cell line. The assay can be described thus: Antiproliferative activity against human Bel7404 cells after 48 hrs by MTT assay. In kind it is functional, cell-based. Conditions: BEL-7404, 48 h. A digest of the protocol:
as §3

As to `C=C1C(=O)[C@]23[C@H](OC(=O)/C=C/c4ccc(OC)cc4)[C@H]1CC[C@H]2[C@]12C=CCC(C)(C)[C@H]1[C@H](O)[C@]3(O)OC2`, the pIC50 is 5.54 in the assay on MGC-803, 6.02 with MCF7 [1], 5.62 with Bel-7402 [2] and 6.06 with K562.
As to `C=C1C(=O)[C@]23[C@H](OC(=O)C4CCCCC4)[C@H]1CC[C@H]2[C@]12C=CCC(C)(C)[C@H]1[C@H](O)[C@]3(O)OC2`, the pIC50 in the assay with MGC-803 is 5.44; in the assay with MCF7 [1] it was 5.23; with Bel-7402 [2], 5.39; in the assay on K562, 5.49.
The like results for `C=C1C(=O)[C@]23[C@H](OC(C)=O)[C@H]1CC[C@H]2[C@]12C=CC(=O)C(C)(C)[C@H]1[C@H](O)[C@]3(O)OC2` were, in that order, 5.28, 5.03, 5.44 and 5.33.
In the case of `C=C1C(=O)[C@]23[C@H](OC(=O)c4c(OC)cccc4OC)[C@H]1CC[C@H]2[C@]12C=CCC(C)(C)[C@H]1[C@H](O)[C@]3(O)OC2`, the pIC50 was 4.67 in the assay with MGC-803, 4.90 with MCF7 [1], 4.34 in the assay with Bel-7402 [2] and 5.16 with K562.
The corresponding values for `O=c1[nH]cc(F)c(=O)[nH]1` [FLUOROURACIL] are 5.51, 5.76, 5.65 and 5.45.
Regarding `C=C1C(=O)[C@]23[C@H](OC(=O)CCCCCCC)[C@H]1CC[C@H]2[C@]12C=CCC(C)(C)[C@H]1[C@H](O)[C@]3(O)OC2`, the result in the assay on MCF7 [3] and with Bel-7402 [4] was inactive. Also, the negative logarithm of the IC50 (pIC50) was 5.57 with MGC-803, 5.61 with MCF7 [1], 5.36 in the assay on Bel-7402 [2] and 5.52 with K562.
Consider `C=C1C(=O)[C@]23[C@H](OC(=O)c4ccccc4C(F)(F)F)[C@H]1CC[C@H]2[C@]12C=CC(=O)C(C)(C)[C@H]1[C@H](O)[C@]3(O)OC2`, for which the pIC50 was 5.44 in the assay with MGC-803, 5.42 in the assay with MCF7 [1], 5.53 in the assay with Bel-7402 [2] and 5.58 in the assay with K562.
The corresponding values for `C=C1C(=O)[C@]23[C@H](OC(=O)c4cc(C)ccc4C)[C@H]1CC[C@H]2[C@]12C=CCC(C)(C)[C@H]1[C@H](O)[C@]3(O)OC2` are 5.16, 5.21, 5.15 and 5.38.
The corresponding values for `C=C1C(=O)[C@]23[C@H](OC(=O)c4ccc([N+](=O)[O-])cc4)[C@H]1CC[C@H]2[C@]12C=CCC(C)(C)[C@H]1[C@H](O)[C@]3(O)OC2` are 5.19, 5.35, 5.29 and 5.77.
On to `C=C1C(=O)[C@]23[C@H](OC(=O)/C=C/c4cccc([N+](=O)[O-])c4)[C@H]1CC[C@H]2[C@]12C=CCC(C)(C)[C@H]1[C@H](O)[C@]3(O)OC2`, for which the pIC50 in the assay with MGC-803 is 5.61; in the assay with MCF7 [1] it was 5.86; in the assay with Bel-7402 [2], 5.75; in the assay with K562, 6.24.
Regarding `C=C1C(=O)[C@]23[C@H](OC(=O)/C=C/c4ccccc4OC)[C@H]1CC[C@H]2[C@]12C=CCC(C)(C)[C@H]1[C@H](O)[C@]3(O)OC2`, the pIC50 is 5.16 in assay [5]; 5.26 in assay [6]; 5.61 in the assay on MGC-803; 5.08 with KB 3-1; 5.34 in assay [7]; 5.27 in the assay with NCI-H460. For the same compound, the pIC50 was 6.09 with MCF7 [1], 5.22 in the assay with BEL-7404 tumor cell line, 5.65 in the assay with Bel-7402 [2] and 6.37 in the assay with K562. Further, the “Ratio IC50” value in assay [8] is on record as <1.
Turning to `C=C1C(=O)[C@]23[C@H](O)[C@H]1CC[C@H]2[C@]12C=C[C@H](O)C(C)(C)[C@H]1[C@H](O)[C@]3(O)OC2`, the pIC50 is 4.21 in the assay on MGC-803, 3.52 in the assay on MCF7 [1], 4.59 in the assay with Bel-7402 [2] and 4.39 with K562.
The corresponding values for `C=C1C(=O)[C@]23[C@H](OC(=O)/C=C/c4ccc(F)cc4)[C@H]1CC[C@H]2[C@]12C=CCC(C)(C)[C@H]1[C@H](O)[C@]3(O)OC2` are 5.29, 5.60, 5.59 and 5.87.
`C=C1C(=O)[C@]23[C@H](OC(=O)c4ccnc(Cl)c4)[C@H]1CC[C@H]2[C@]12C=CC(=O)C(C)(C)[C@H]1[C@H](O)[C@]3(O)OC2`: the negative logarithm of the IC50 (pIC50) is 5.42 in the assay on MGC-803, 5.29 in the assay with MCF7 [1], 5.48 with Bel-7402 [2] and 5.53 in the assay with K562.
The corresponding values for `C=C1C(=O)[C@]23[C@H](OC(=O)c4cc(F)c(F)c(F)c4F)[C@H]1CC[C@H]2[C@]12C=CCC(C)(C)[C@H]1[C@H](O)[C@]3(O)OC2` are 6.00, 5.68, 5.80 and 5.74.
For `C=C1C(=O)[C@]23[C@H](OC(=O)c4ccc(Br)cc4)[C@H]1CC[C@H]2[C@]12C=CCC(C)(C)[C@H]1[C@H](O)[C@]3(O)OC2`, the pIC50 in assay [5] is 5.22; in assay [6] it was 5.33; in the assay with MGC-803 it was 5.70; in the assay with KB 3-1 it was 5.24; in assay [7], 5.49; with NCI-H460, 5.27. Besides, the pIC50 with MCF7 [1] was 6.85; in the assay with BEL-7404 tumor cell line, 5.27; with Bel-7402 [2], 5.97; with K562, 6.48. Besides, the “Ratio IC50” value in assay [8] is reported as <1.
As to `C=C1C(=O)[C@]23[C@H](O)[C@H]1CC[C@H]2[C@@]12CO[C@@]3(O)[C@@H](O)[C@@H]1C(C)(C)C[C@H]1O[C@H]12`, the pIC50 in assay [5] is 4.67; in assay [6], 4.95; with MGC-803, 5.24; in the assay with KB 3-1, 4.68; in assay [7], 5.11; in the assay on NCI-H460, 5.06. In addition, the pIC50 in the assay with MCF7 [1] was 5.27; in the assay on BEL-7404 tumor cell line, 4.86; in the assay on Bel-7402 [2] it was 5.24; in the assay with K562, 5.80. Further, the result with MCF7 [3] and with Bel-7402 [4] was inactive. In assay [8], the “Ratio IC50” value is on record as <1.
Turning to `C=C1C(=O)[C@]23[C@H](OC(=O)CCCC)[C@H]1CC[C@H]2[C@]12C=CCC(C)(C)[C@H]1[C@H](O)[C@]3(O)OC2`, the pIC50 in the assay on MGC-803 is 5.21; in the assay with MCF7 [1], 5.60; in the assay on Bel-7402 [2], 5.22; in the assay on K562, 5.76.
The like results for `C=C1C(=O)[C@]23[C@H](OC(=O)c4cccc(C)c4C)[C@H]1CC[C@H]2[C@]12C=CCC(C)(C)[C@H]1[C@H](O)[C@]3(O)OC2` were, in that order, 5.42, 5.45, 5.63 and 5.77.
The corresponding values for `C=C1C(=O)[C@]23[C@H](OC(=O)/C=C/c4cc(OC)c(OC)c(OC)c4)[C@H]1CC[C@H]2[C@]12C=CCC(C)(C)[C@H]1[C@H](O)[C@]3(O)OC2` are 5.41, 5.63, 5.61 and 6.26.
The like results for `C=C1C(=O)[C@]23[C@H](OC(C)=O)[C@H]1CC[C@H]2[C@]12C=CCC(C)(C)[C@H]1[C@H](O)[C@]3(O)OC2` were, in that order, 5.74, 5.59, 5.78 and 5.78.
`C=C1C(=O)[C@]23[C@H](OC(=O)c4ccccc4C(F)(F)F)[C@H]1CC[C@H]2[C@]12C=CCC(C)(C)[C@H]1[C@H](O)[C@]3(O)OC2`: the negative logarithm of the IC50 (pIC50) is 5.61 with MGC-803, 5.58 in the assay on MCF7 [1], 5.50 in the assay on Bel-7402 [2] and 5.53 in the assay on K562.
The like results for `C=C1C(=O)[C@]23[C@H](OC(=O)c4cccc(Cl)c4)[C@H]1CC[C@H]2[C@]12C=CCC(C)(C)[C@H]1[C@H](O)[C@]3(O)OC2` were, in that order, 5.44, 5.55, 5.38 and 5.65.

For orientation: pIC50 means −log10 of the IC50, conventionally taken in molar units. A higher pIC50 goes with a small IC50.

The values are drawn from ChEMBL document CHEMBL3997810, “A Novel Potent Anticancer Compound Optimized from a Natural Oridonin Scaffold Induces Apoptosis and Cell Cycle Arrest through the Mitochondrial Pathway” (J Med Chem, 2017).
